Results reported in ChEMBL document CHEMBL1123936, “Synthesis and biological evaluation of acyclic neplanocin analogues” (1987).
In brackets after ≈: the same amount, converted by molar mass.

How the values were obtained:
Assay type in all cases: functional
Human alphaherpesvirus 1 [1] = experiment: Compound was evaluated for antiviral activity against HSV-1 reported as ED50 value; conditions: read-out: ED50 (the source's name)
Method in brief: (§1)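 CPE inhibition assay in pregrown Vero cell monolayers infected with HSV-1 (strain 377) or HSV-2 (strain HF). Virus-induced cytopathogenic effect was scored quantitatively. Virus rating weighs the degree of CPE inhibition against cytotoxicity to the host cells, following a modified Ehrlich et al. method.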

Human alphaherpesvirus 1 [2] = experiment: Compound was evaluated for antiviral activity against HSV-1 reported as virus rating; method in brief: as §1
Human alphaherpesvirus 2 [3] = experiment: Compound was evaluated for antiviral activity against HSV-2 reported as virus rating; method in brief: as §1
Human alphaherpesvirus 2 [4] = experiment: Compound was evaluated for antiviral activity against HSV-2 reported as ED50 value; conditions: read-out: ED50 (the source's name); method in brief: as §1
P388 = experiment: Compound was evaluated for growth inhibition of P-388 lymphoid leukemia cells; conditions: Mus musculus, read-out: ED50 (the source's name)
Method in brief: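 P-388 mouse lymphoid leukemia cells were seeded at 4×10^5 per tube in Fischer's medium with 10% horse serum. Twofold compound dilutions were run in duplicate tubes, stoppered, and held at a 30° angle at 37 °C for 72 h without agitation, rotated twice daily. Cells were counted by hemocytometer. Percent inhibition was taken against controls, with counts corrected for the inoculum.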

| Compound | EC50 (Human alphaherpesvirus 1 [1]) [µg/mL] | VR (Human alphaherpesvirus 1 [2]) | VR (Human alphaherpesvirus 2 [3]) | EC50 (Human alphaherpesvirus 2 [4]) [µg/mL] | EC50 (P388) [µg/mL] |
| --- | --- | --- | --- | --- | --- |
| Nc1nc(O)c2ncn(C/C=C/CO)c2n1 | 172 (≈ 778 µM) | 1.5 | 0.9 | 219 (≈ 990 µM) |  |
| Nc1ncnc2c1ncn2C/C=C/CCl |  |  |  |  | 5 (≈ 22.4 µM) |
| Nc1nc2c(ncn2COCCO)c(=O)[nH]1 [ACYCLOVIR] | 12.3 (≈ 54.6 µM) | 6.3 | 4.8 | 4.8 (≈ 21.3 µM) |  |
| Nc1ncnc2c1ncn2[C@@H]1O[C@H](CO)[C@@H](O)[C@@H]1O [VIDARABINE] |  | 2 | 1.4 |  |  |
